Test results published in ChEMBL document CHEMBL3044971, “Dialkoxybenzene and dialkoxyallylbenzene feeding and oviposition deterrents against the cabbage looper, Trichoplusia ni: potential insect behavior control agents” (J Agric Food Chem, 2010).

Tests used:
[1] = system: Trichoplusia ni; test: Oviposition deterrent activity against adult female Trichoplusia ni (cabbage looper) moths introduced along with male moths into oviposition cage containing compound pretreated cabbage leaves assessed as eggs laying on the leaf disks at 0.25% after 48 hr; assay type: functional
How it was run: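 Choice test: one male and one female moth were caged with a control and a treated cabbage leaf (~100-110 cm²). Each side was sprayed with 0.5 mL MeOH or methanolic test solution at 0.25%. Values are mean ± SE, N = 35-40.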

[2] = system: Trichoplusia ni; test: Feeding deterrent activity against freshly molted third-instar larval stage of Trichoplusia ni (cabbage looper) in compound pretreated cabbage leaves after 3 to 5 hr by leaf disk choice bioassay; assay type: functional, organism-based
How it was run: (§1)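 Leaf-disk choice test on greenhouse cabbage (Stonehead) leaves from 5-6-week plants. Freshly molted third-instar T. ni from a diet-reared colony (>50 generations) were starved 4-5 h. One disk had 10 μL test solution painted on each side, the other carrier solvent only. There were 25 larvae per treatment. Run ended at ~50% control disk eaten (3-5 h). Deterrence = (C−T)/(C+T)×100 from consumed areas.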

[3] = system: Trichoplusia ni; details: in vivo, 24 h
[4] = system: Trichoplusia ni; test: Feeding deterrent activity against freshly molted third-instar larval stage of Trichoplusia ni (cabbage looper) in compound pretreated cabbage leaves at 50 ug/cm2 after 3 to 5 hr by leaf disk choice bioassay; assay type: functional; how it was run: as §1

Row | Compound | Activity [1] | DC50 [2] | mortality [3] | Activity [4]
1 | C=CCc1cc(OCCCC)ccc1OCC | 64% | 22 microg/cm2 | 3.3% | 66%
2 | C=CCc1cccc(OCCC(C)C)c1OCCC(C)C |  |  | 7% | 22%
3 | C=CCc1c(OC)cccc1OCCC | 17% | 14 microg/cm2 |  | 100%
4 | CC(C)CCOc1ccc2c(c1)CC(C)O2 (configuration not stated) | -12% | 16 microg/cm2 | 1% | 100%
5 | CCCCOc1ccc2c(c1)CC(C)O2 (configuration not stated) | -12% | 16 microg/cm2 | 1% | 100%
6 | CCCOc1ccc2c(c1)CC(C)O2 (configuration not stated) | -12% | 16 microg/cm2 | 1% | 100%
7 | CCOc1ccc2c(c1)CC(C)O2 (configuration not stated) | -12% | 16 microg/cm2 | 1% | 100%
8 | COc1ccc2c(c1)CC(C)O2 (configuration not stated) | -12% | 16 microg/cm2 | 1% | 100%
9 | C=CCOc1ccc(OCCC(C)C)cc1CC=C |  |  |  | 29%
10 | C=CCOc1ccc(OCCCC)cc1CC=C |  |  |  | 29%
11 | C=CCOc1ccc(OCCC)cc1CC=C |  |  |  | 29%
12 | C=CCOc1ccc(OCC)cc1CC=C |  |  |  | 29%
13 | C=CCOc1ccc(OC)cc1CC=C |  |  |  | 29%
14 | C=CCc1cc(OCCC(C)C)ccc1OCCC(C)C | 20% | 15 microg/cm2 | 27% | 83%
15 | C=CCc1cc(OCCC)ccc1OCCC(C)C | 20% | 15 microg/cm2 | 27% | 83%
16 | C=CCc1cc(OCCCC)ccc1OCCC(C)C | 20% | 15 microg/cm2 | 27% | 83%
17 | C=CCc1cc(OCC)ccc1OCCC(C)C | 20% | 15 microg/cm2 | 27% | 83%
18 | C=CCc1cc(OCCC(C)C)ccc1OCCCC | -14% |  |  | 23%
19 | C=CCc1cc(OC)ccc1OCCC(C)C | 20% | 15 microg/cm2 | 27% | 83%

Row | Compound | Activity [1] | DC50 [2] | mortality [3] | Activity [4]
20 | C=CCc1cc(OCCCC)ccc1OCCCC | -14% |  |  | 23%
21 | C=CCc1cc(OCC)ccc1OCCCC | -14% |  |  | 23%
22 | C=CCc1cc(OCCC)ccc1OCCCC | -14% |  |  | 23%
23 | C=CCc1cc(OC)ccc1OCCCC | -14% |  |  | 23%
24 | C=CCc1cc(OC)ccc1OCCC | 7% | 9.4 microg/cm2 | 6.4% | 92%
25 | C=CCc1cc(OCCC(C)C)ccc1OCC | 64% | 22 microg/cm2 | 3.3% | 66%
26 | C=CCc1cc(OCCC)ccc1OCC | 64% | 22 microg/cm2 | 3.3% | 66%
27 | C=CCc1cc(OC)ccc1OCC | 64% | 22 microg/cm2 | 3.3% | 66%
28 | C=CCc1cc(OCC)ccc1OCC | 64% | 22 microg/cm2 | 3.3% | 66%
29 | C=CCc1cc(OCCC(C)C)ccc1OC | 37% | 19 microg/cm2 | 17% | 68%
30 | C=CCc1cc(OCCC)ccc1OC | 37% | 19 microg/cm2 | 17% | 68%
31 | C=CCc1cc(OCCCC)ccc1OC | 37% | 19 microg/cm2 | 17% | 68%
32 | C=CCc1cc(OCC)ccc1OC | 37% | 19 microg/cm2 | 17% | 68%
33 | C=CCc1cc(OCCCC)ccc1O | 51% | 57 microg/cm2 | 3.3% | 51%
34 | C=CCc1cc(OCCC(C)C)ccc1O | 51% | 57 microg/cm2 | 3.3% | 51%
35 | C=CCc1cc(OCC)ccc1O | 51% | 57 microg/cm2 | 3.3% | 51%
36 | C=CCc1cc(OCCC)ccc1O | 51% | 57 microg/cm2 | 3.3% | 51%
37 | C=CCc1cc(OC)ccc1O | 51% | 57 microg/cm2 | 3.3% | 51%
38 | C=CCOc1c(CC=C)cccc1OCCCC |  |  | 7% | 22%
